From ChEMBL document CHEMBL4043246, “Discovery of novel [1,2,4]triazolo[4,3-a]quinoxaline aminophenyl derivatives as BET inhibitors for cancer treatment” (Bioorg Med Chem Lett, 2017)

How the values were obtained:
[1] = biological target: T1, Bromodomain-containing protein 4 (Homo sapiens, UniProt O60885); assay: Inhibition of human partial length BRD4 BD1 (N44 to E168 residues) expressed in bacterial expression system assessed as residual activity at 500 nM relative to control by BROMOscan assay
[2] = biological target: Nucleosome-remodeling factor subunit BPTF (Homo sapiens) (UniProt Q12830); assay: Inhibition of human partial length FALZ (S2791 to H2911 residues) expressed in bacterial expression system assessed as residual activity at 500 nM relative to control by BROMOscan assay
Rattus norvegicus [3] = assay: Tmax in rat at 20 mg/kg, po; type: ADME, organism-based; conditions: in vivo
Outline: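 Rat pharmacokinetics after a single intravenous dose of 2 mg/kg or oral doses of 5 mg/kg and 20 mg/kg. Reported parameters are Tmax, Cmax, T1/2, AUCt, AUC∞, CL, Vss and F(%). CL, Vss and F come from the intravenous/oral 2 and 5 mg/kg arms.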

Rattus norvegicus [4] = assay: Half life in rat at 20 mg/kg, po; type: ADME, organism-based; conditions: in vivo
Outline: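 Rat pharmacokinetics with single intravenous (2 mg/kg) or oral (5 or 20 mg/kg) dosing. Terminal half-life is reported in hours.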

[5] = biological target: T1, Bromodomain-containing protein 4; assay: Inhibition of BRD4 BD1-BD2 (unknown origin) using tetraacetylated histone peptide as substrate after 2 hrs by alphascreen assay
[6] = biological target: ATPase family AAA domain-containing protein 2 (Homo sapiens) (UniProt Q6PL18); assay: Inhibition of human partial length ATAD2A (Q981 to R1108 residues) expressed in bacterial expression system assessed as residual activity at 500 nM relative to control by BROMOscan assay
[7] = biological target: Transcription initiation factor TFIID subunit 1 (Homo sapiens) (UniProt P21675); assay: Inhibition of human partial length TAF1 BD2 (D1521 to D1656 residues) expressed in bacterial expression system assessed as residual activity at 500 nM relative to control by BROMOscan assay
Transcription initiation factor TFIID subunit 1 (Homo sapiens), sequence (P21675 whole entry, the tested form may be a part): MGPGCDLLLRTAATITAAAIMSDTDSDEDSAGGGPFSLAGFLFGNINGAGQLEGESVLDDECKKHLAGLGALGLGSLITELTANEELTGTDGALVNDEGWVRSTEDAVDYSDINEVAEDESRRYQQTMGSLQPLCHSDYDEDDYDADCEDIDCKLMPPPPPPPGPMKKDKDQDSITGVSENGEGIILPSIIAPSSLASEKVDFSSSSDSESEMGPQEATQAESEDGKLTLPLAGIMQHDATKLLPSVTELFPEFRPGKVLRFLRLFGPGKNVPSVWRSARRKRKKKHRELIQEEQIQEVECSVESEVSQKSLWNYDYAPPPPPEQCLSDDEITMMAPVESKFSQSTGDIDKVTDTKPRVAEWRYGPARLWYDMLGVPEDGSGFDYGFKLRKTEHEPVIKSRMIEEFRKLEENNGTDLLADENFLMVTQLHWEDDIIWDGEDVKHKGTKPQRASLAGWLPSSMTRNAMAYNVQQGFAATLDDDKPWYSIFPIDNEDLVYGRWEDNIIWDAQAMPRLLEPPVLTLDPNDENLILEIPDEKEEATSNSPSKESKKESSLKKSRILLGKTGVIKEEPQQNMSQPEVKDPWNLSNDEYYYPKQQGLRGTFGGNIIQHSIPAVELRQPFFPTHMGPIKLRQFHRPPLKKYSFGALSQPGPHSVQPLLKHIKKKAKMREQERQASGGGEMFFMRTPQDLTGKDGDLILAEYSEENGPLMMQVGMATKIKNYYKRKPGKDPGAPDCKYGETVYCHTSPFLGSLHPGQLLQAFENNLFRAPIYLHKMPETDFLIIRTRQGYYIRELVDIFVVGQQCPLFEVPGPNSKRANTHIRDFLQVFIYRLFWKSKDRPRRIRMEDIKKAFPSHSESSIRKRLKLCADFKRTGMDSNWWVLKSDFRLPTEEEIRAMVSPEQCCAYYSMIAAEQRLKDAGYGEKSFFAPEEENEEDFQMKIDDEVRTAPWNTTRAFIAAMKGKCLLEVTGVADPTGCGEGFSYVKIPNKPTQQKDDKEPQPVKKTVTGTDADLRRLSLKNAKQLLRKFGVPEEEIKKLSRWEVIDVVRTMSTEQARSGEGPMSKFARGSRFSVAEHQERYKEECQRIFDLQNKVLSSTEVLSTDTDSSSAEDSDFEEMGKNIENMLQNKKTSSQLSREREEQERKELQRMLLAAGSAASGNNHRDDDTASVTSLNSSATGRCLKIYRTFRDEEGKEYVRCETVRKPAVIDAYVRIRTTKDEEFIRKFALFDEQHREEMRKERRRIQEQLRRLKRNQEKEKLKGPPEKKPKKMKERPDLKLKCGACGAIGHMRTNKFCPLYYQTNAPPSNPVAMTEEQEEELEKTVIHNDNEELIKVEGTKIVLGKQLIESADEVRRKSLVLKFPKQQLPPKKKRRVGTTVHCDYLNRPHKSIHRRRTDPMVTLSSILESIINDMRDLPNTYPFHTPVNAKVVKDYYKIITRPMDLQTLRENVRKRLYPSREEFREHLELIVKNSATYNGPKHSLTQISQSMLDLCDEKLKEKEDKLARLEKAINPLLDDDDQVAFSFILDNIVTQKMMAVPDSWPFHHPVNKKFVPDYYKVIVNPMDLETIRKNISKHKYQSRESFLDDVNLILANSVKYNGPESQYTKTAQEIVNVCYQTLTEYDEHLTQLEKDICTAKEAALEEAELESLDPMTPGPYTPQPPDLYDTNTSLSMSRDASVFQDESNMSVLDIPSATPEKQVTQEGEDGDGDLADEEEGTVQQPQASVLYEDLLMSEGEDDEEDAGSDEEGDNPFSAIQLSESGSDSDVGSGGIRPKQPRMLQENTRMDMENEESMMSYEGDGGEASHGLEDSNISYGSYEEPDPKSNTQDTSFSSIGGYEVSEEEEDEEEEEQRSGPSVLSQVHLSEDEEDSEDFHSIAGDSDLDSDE

[8] = biological target: Bromodomain testis-specific protein (Homo sapiens) (UniProt Q58F21); assay: Inhibition of human partial length BRDT BD2 (K250 to E382 residues) expressed in bacterial expression system assessed as residual activity at 500 nM relative to control by BROMOscan assay
[9] = Stability in mouse liver microsomes assessed as parent compound remaining after 30 mins; type: ADME, microsome; conditions: read-out: Stability
Outline: (§1)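 Incubated in vitro with mouse, rat or human liver microsomes for 30 minutes. Result expressed as percent of parent compound remaining.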

[10] = Cell cycle arrest in human TY82 cells assessed as accumulation at G2/M phase at 10 uM after 24 hrs by DAPI staining based assay (reference value: 9%); type: functional
[11] = biological target: E3 ubiquitin-protein ligase TRIM33 (Homo sapiens) (UniProt Q9UPN9); assay: Inhibition of human partial length TRIM33-phd-bromo (D882 to A1087 residues) expressed in bacterial expression system assessed as residual activity at 500 nM relative to control by BROMOscan assay
[12] = Cell cycle arrest in human TY82 cells assessed as accumulation at S phase at 1 uM after 24 hrs by DAPI staining based assay (reference value: 11%); type: functional
[13] = biological target: T1, Bromodomain-containing protein 4; assay: Binding affinity to BRD4 BD2 (unknown origin)
[14] = biological target: Bromodomain-containing protein 7 (Homo sapiens) (UniProt Q9NPI1); assay: Inhibition of human partial length BRD7 (L125 to R254 residues) expressed in mammalian expression system assessed as residual activity at 500 nM relative to control by BROMOscan assay
Bromodomain-containing protein 7 (Homo sapiens), sequence (Q9NPI1 whole entry, the tested form may be a part): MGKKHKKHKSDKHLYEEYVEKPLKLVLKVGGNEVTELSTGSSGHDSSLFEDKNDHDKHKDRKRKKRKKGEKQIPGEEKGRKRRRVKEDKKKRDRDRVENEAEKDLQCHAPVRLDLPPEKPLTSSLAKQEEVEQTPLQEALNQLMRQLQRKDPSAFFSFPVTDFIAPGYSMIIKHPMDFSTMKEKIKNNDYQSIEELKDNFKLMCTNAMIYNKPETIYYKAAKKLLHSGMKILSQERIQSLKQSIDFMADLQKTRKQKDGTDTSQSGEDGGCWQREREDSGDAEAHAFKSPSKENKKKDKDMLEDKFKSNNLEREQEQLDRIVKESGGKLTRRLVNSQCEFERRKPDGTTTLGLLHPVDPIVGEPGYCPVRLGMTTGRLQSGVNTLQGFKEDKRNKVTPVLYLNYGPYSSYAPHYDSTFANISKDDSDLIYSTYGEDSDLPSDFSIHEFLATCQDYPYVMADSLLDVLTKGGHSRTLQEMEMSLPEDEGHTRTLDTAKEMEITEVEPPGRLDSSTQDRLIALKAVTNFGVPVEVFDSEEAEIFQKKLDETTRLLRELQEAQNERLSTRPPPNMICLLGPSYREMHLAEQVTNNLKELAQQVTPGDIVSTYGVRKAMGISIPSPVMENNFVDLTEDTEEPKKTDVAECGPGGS

[15] = Cell cycle arrest in human TY82 cells assessed as accumulation at G2/M phase at 1 uM after 24 hrs by DAPI staining based assay (reference value: 9%); type: functional
Rattus norvegicus [16] = assay: AUCinfinity in rat at 20 mg/kg, po; type: ADME, organism-based; parameters: dose 20 mg/kg, time infinity, route oral; conditions: in vivo
Outline: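 Rat pharmacokinetics with single dosing, either intravenous at 2 mg/kg or oral at 5 or 20 mg/kg. AUC is reported both to the last time point (AUCt) and extrapolated to infinity, in ug.hr/mL.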

[17] = Cell cycle arrest in human TY82 cells assessed as accumulation at S phase at 10 uM after 24 hrs by DAPI staining based assay (reference value: 11%); type: functional
[18] = biological target: Histone acetyltransferase p300 (Homo sapiens) (UniProt Q09472); assay: Inhibition of human partial length EP300 (A1040 to G1161 residues) expressed in bacterial expression system assessed as residual activity at 500 nM relative to control by BROMOscan assay
[19] = biological target: CREB-binding protein (Homo sapiens) (UniProt Q92793); assay: Inhibition of human partial length CREBBP (R1081 to G1197 residues) expressed in bacterial expression system assessed as residual activity at 500 nM relative to control by BROMOscan assay
[20] = biological target: SWI/SNF-related matrix-associated actin-dependent regulator of chromatin subfamily A member 4 (Homo sapiens) (UniProt P51532); assay: Inhibition of human partial length SMARCA4 (A1448 to S1575 residues) expressed in bacterial expression system assessed as residual activity at 500 nM relative to control by BROMOscan assay
[21] = biological target: Protein polybromo-1 (Homo sapiens) (UniProt Q86U86); assay: Inhibition of human partial length PBRM1 BD5 (S645 to D766 residues) expressed in bacterial expression system assessed as residual activity at 500 nM relative to control by BROMOscan assay
Protein polybromo-1 (Homo sapiens), sequence (Q86U86 whole entry, the tested form may be a part): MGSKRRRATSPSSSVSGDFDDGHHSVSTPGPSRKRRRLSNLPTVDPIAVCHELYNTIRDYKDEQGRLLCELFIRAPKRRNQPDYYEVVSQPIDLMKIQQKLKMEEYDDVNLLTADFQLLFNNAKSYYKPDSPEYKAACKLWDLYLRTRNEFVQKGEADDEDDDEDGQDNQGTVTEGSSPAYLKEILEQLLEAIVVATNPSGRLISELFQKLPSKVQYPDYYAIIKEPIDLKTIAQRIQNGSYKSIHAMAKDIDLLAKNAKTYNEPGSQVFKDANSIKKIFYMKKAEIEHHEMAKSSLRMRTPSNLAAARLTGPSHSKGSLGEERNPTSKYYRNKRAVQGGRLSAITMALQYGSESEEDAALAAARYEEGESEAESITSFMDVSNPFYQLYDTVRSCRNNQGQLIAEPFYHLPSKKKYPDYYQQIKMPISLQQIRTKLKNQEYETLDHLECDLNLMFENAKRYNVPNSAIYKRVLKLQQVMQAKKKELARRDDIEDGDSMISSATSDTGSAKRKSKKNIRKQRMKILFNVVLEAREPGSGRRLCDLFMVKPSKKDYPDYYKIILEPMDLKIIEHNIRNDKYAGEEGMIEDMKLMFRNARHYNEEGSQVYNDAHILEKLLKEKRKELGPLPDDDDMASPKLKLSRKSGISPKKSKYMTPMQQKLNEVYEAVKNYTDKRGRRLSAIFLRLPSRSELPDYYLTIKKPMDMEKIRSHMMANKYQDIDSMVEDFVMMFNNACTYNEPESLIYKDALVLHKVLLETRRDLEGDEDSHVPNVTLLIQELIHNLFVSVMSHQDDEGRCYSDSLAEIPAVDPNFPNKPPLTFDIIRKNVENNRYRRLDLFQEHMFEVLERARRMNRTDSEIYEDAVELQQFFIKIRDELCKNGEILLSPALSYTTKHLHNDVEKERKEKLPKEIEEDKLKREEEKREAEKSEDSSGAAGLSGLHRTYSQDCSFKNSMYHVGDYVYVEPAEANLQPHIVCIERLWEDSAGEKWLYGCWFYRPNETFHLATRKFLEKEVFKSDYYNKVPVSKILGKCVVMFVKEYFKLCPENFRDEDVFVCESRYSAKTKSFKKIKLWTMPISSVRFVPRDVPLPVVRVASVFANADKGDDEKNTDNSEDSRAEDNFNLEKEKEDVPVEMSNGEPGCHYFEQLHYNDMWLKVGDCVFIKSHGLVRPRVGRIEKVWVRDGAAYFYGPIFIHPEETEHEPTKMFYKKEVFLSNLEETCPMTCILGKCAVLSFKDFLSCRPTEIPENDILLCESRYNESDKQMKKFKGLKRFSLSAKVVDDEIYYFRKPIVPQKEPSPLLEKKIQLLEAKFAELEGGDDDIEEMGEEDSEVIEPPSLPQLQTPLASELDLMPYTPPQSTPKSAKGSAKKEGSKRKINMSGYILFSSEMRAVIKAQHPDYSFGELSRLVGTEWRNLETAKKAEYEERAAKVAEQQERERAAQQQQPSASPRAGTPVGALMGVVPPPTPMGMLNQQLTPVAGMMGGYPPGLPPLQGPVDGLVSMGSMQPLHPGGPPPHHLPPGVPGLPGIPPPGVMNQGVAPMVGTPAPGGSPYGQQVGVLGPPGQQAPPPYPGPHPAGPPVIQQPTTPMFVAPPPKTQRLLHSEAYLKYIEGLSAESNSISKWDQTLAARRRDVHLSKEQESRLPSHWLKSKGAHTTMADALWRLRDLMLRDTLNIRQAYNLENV

[22] = biological target: Bromodomain-containing protein 3 (Homo sapiens) (UniProt Q15059); assay: Inhibition of human partial length BRD3 BD2 (G306 to P416 residues) expressed in bacterial expression system assessed as residual activity at 500 nM relative to control by BROMOscan assay
Bromodomain-containing protein 3 (Homo sapiens), sequence (Q15059 2-726 limits assumed): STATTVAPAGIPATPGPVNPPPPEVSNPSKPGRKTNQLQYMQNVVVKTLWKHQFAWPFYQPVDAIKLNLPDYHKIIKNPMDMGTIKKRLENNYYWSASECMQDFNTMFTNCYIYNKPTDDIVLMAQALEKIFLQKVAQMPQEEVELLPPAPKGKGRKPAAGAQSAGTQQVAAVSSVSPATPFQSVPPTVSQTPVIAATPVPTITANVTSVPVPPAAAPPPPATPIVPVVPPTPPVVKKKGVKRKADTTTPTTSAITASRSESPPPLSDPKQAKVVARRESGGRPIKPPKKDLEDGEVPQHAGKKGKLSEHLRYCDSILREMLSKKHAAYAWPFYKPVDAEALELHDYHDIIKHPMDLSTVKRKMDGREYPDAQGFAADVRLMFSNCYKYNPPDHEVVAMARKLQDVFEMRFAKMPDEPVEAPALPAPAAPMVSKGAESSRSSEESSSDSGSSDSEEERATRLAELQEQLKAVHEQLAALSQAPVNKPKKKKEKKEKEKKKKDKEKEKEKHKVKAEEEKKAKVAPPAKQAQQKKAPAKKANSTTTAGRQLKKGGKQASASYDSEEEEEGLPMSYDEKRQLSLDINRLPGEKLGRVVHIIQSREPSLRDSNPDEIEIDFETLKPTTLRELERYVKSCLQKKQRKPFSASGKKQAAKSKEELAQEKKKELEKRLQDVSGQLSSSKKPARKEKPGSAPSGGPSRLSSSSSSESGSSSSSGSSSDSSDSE

Peregrin (Homo sapiens) = Peregrin (Homo sapiens) (UniProt P55201); assay: Inhibition of human partial length BRPF1 (E627 to G740 residues) expressed in bacterial expression system assessed as residual activity at 500 nM relative to control by BROMOscan assay
THP-1 = assay: Antiproliferative activity against human THP1 cells; type: functional, cell-based
[23] = biological target: T1, Bromodomain-containing protein 4; assay: Binding affinity to BRD4 BD1 (unknown origin)
[24] = Cell cycle arrest in human TY82 cells assessed as accumulation at G1 phase at 10 uM after 24 hrs by DAPI staining based assay (reference value: 73%); type: functional
[25] = biological target: Protein polybromo-1 (Homo sapiens) (UniProt Q86U86); assay: Inhibition of human partial length PBRM1 BD2 (S178 to E291 residues) expressed in bacterial expression system assessed as residual activity at 500 nM relative to control by BROMOscan assay
[26] = biological target: Histone acetyltransferase KAT2A (Homo sapiens) (UniProt Q92830); assay: Inhibition of human partial length GCN5L2 (E726 to K837 residues) expressed in bacterial expression system assessed as residual activity at 500 nM relative to control by BROMOscan assay
[27] = Antiproliferative activity against human TY82 cells; type: functional, cell-based
[28] = biological target: Bromodomain-containing protein 3 (Homo sapiens) (UniProt Q15059); assay: Inhibition of human partial length BRD3 BD1 (P24 to E144 residues) expressed in bacterial expression system assessed as residual activity at 500 nM relative to control by BROMOscan assay
[29] = Stability in human liver microsomes assessed as parent compound remaining after 30 mins; type: ADME, microsome; conditions: read-out: Stability; outline: as §1

## Cc1nnc2c(Nc3cccc(CNC(=O)C(C)C)c3)nc3ccccc3n12
[1]
  Activity: 17%
[2]
  Activity: 90%
Rattus norvegicus [3]
  Tmax: 1.3 h
Rattus norvegicus [4]
  t1/2: 3 h
[5]
  IC50: 68 nM
[6]
  Activity: 100%
[7]
  Activity: 36%
[8]
  Activity: 14%
[9]
  remaining at 0.5 h: 0.024%
[10]
  Activity: 4%
[11]
  Activity: 100%
[12]
  Activity: 6%
[13]
  Kd: 9 nM
[14]
  Activity: 80%
[15]
  Activity: 8%
Rattus norvegicus [16]
  AUC: 25.3 µg·h/mL
[17]
  Activity: 2%
[18]
  Activity: 89%
[19]
  Activity: 87%
[20]
  Activity: 100%
[21]
  Activity: 84%
[22]
  Activity: 30%
Peregrin (Homo sapiens)
  Activity: 37%
THP-1
  IC50: 1600 nM
[23]
  Kd: 27 nM
[24]
  Activity: 88%
[25]
  Activity: 87%
[26]
  Activity: 100%
[27]
  IC50: 2500 nM
[28]
  Activity: 11%
[29]
  remaining at 0.5 h: 92%
